From ChEMBL document CHEMBL4196040, “Discovery of carbazole carboxamides as novel RORγt inverse agonists” (Eur J Med Chem, 2018)

Assays:
[1] = target: T1, Nuclear receptor ROR-gamma (Homo sapiens, UniProt P51449); experiment: Inverse agonist activity at APC-labeled RORgammat LBD (unknown origin) assessed as inhibition of N-(2-chloro-6-fluorobenzyl)-N-((20-methoxy-[1,10-biphenyl]-4-yl)methyl)benzenesulfonamide -induced co-activator europium-labeled SRC1 peptide recruitment after 1 hr by LANCE-FRET assay
T1 sequence (P51449 whole entry): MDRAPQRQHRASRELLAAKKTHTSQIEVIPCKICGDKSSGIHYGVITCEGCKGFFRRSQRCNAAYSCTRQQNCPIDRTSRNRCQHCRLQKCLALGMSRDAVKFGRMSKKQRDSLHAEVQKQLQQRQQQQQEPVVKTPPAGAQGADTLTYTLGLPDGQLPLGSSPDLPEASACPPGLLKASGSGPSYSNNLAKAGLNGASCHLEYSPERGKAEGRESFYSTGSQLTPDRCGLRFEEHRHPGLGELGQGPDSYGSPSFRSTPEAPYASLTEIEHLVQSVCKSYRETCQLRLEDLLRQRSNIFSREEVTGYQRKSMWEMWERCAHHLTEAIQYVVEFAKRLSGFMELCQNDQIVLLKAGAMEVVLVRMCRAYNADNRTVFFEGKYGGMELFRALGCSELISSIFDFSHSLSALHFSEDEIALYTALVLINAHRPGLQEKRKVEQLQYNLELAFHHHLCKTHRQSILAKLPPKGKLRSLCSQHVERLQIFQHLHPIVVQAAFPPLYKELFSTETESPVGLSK

[2] = target: T2, Nuclear receptor ROR-gamma (Homo sapiens) (UniProt P51449); experiment: Agonist activity at APC-labeled RORgammat LBD (unknown origin) assessed as co-activator europium-labeled SRC1 peptide recruitment after 1 hr by LANCE-FRET assay relative to control
T2 sequence (whole entry): T1 sequence (P51449 whole entry)

[3] = Intrinsic clearance in mouse liver microsomes; type: ADME, microsome
[4] = Inhibition of mouse splenocytes-derived CD4+ Th17 cell differentiation assessed as reduction in IL-17 production at 0.3 uM by flow cytometry relative to control; type: functional
Method in brief: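 CD4+ T cells were taken from mouse splenocytes by negative selection and skewed to Th17 over 4 days with anti-CD3 0.25 μg/mL, anti-CD28 1 μg/mL, anti-IFN-γ and anti-IL-4 2 μg/mL each, TGF-β 5 ng/mL and IL-6 20 ng/mL. Compound or DMSO was added on day 0. IL-17+ CD4+ cells were measured by intracellular staining and flow cytometry.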

| IC50 ([1]; read-out: IC50) [nM] | SMILES | also measured |
| --- | --- | --- |
| 914 | CCn1c(C)c(C)c2cc(C(=O)NCc3ccc(S(=O)(=O)CC)cc3)ccc21 |  |
| 170 | CCn1c2ccccc2c2cc(NC(=O)Cc3ccc(S(=O)(=O)CC)cc3)ccc21 |  |
| 1320 | CCn1c2c(c3cc(C(=O)NCc4ccc(S(=O)(=O)CC)cc4)ccc31)CCC2 |  |
|  | CCn1c2ccccc2c2cc(C(=O)NCC(C)NC(=O)Cc3ccc(S(=O)(=O)CC)cc3)ccc21 (centres undefined) | IC50 [1]: Not Active |
| 426 | CCn1c2c(c3cc(C(=O)NCc4ccc(S(=O)(=O)CC)cc4)ccc31)CCCC2 |  |
| 47.8 | CCn1c2ccc(C)cc2c2cc(C(=O)NCc3ccc(S(=O)(=O)CC)cc3)ccc21 | CLint [3]: 0.368 mL/min/g; inhibition at 0.3 µM [4]: 43.6% |
| 313 | CCn1c2ccccc2c2cc(C(=O)NCc3ccc(S(=O)(=O)NC)cc3)ccc21 |  |
| 3000 | CCn1c2ccc(C(=O)NCc3ccc(S(=O)(=O)CC)cc3)cc2c2ncccc21 |  |
| 1220 | CCn1c2ccccc2c2cc(C(=O)NCc3ccc(S(=O)(=O)CC)cn3)ccc21 |  |
| 16200 | CCn1c2ccccc2c2cc(NC(=O)NCc3ccc(S(=O)(=O)CC)cc3)ccc21 |  |
| 1100 | CCn1c2ccccc2c2cc(C(=O)NCc3ccc(S(C)(=O)=O)cc3)ccc21 |  |
| 156 | CCn1c2ccc(F)cc2c2cc(C(=O)NCc3ccc(S(=O)(=O)CC)cc3)ccc21 | CLint [3]: 0.348 mL/min/g; inhibition at 0.3 µM [4]: 45.9% |
| 1450 | CCCS(=O)(=O)c1ccc(CNC(=O)c2ccc3c(c2)c2ccccc2n3CC)cc1 |  |
| 7670 | CCn1c2ccccc2c2cc(NC(=O)CNC(=O)Cc3ccc(S(=O)(=O)CC)cc3)ccc21 |  |
| 5160 | CCn1ccc2cc(C(=O)NCc3ccc(S(=O)(=O)CC)cc3)ccc21 |  |
| 566 | CCS(=O)(=O)c1ccc(CNC(=O)c2ccc3c(c2)c2ccccc2n3C)cc1 |  |
| 58.5 | CCn1c2ccc(Cl)cc2c2cc(C(=O)NCc3ccc(S(=O)(=O)CC)cc3)ccc21 | CLint [3]: 0.197 mL/min/g; inhibition at 0.3 µM [4]: 58.8% |
| 167 | CCn1c2ccccc2c2cc(C(=O)NCc3ccc(S(=O)(=O)CC)cc3)ccc21 | CLint [3]: 0.305 mL/min/g; inhibition at 0.3 µM [4]: 40% |
| 5400 | CCS(=O)(=O)c1ccc(CNC(=O)c2ccc3[nH]c4ccccc4c3c2)cc1 |  |

| SMILES | IC50 ([1]; read-out: IC50) [nM] | also measured |
| --- | --- | --- |
| CCS(=O)(=O)c1ccc(CNC(=O)c2ccc3c(c2)c2ccccc2n3CC2CCC2)cc1 | 54.9 |  |
| CCS(=O)(=O)c1ccc(CNC(=O)c2ccc3c(c2)c2ccccc2n3CC2CCCCC2)cc1 | 33.5 | Emax [2]: 54% |
| CCS(=O)(=O)c1ccc(CNC(=O)c2ccc3c(c2)c2ccccc2n3C(C)C)cc1 | 358 |  |
| CCS(=O)(=O)c1ccc(CNC(=O)c2ccc3c(c2)c2ccccc2n3CC2CC2)cc1 | 81.9 |  |
| CCS(=O)(=O)c1ccc(CNC(=O)c2ccc3c(c2)c2ccccc2n3CC(C)C)cc1 | 69.6 |  |
| CCCn1c2ccccc2c2cc(C(=O)NCc3ccc(S(=O)(=O)CC)cc3)ccc21 | 138 |  |
